The term inhibition denotes how much of the control response was suppressed.

13 molecules from ChEMBL document CHEMBL1129974, “Discovery of HIV-1 integrase inhibitors by pharmacophore searching” (J Med Chem, 1997) can be followed below.

Human immunodeficiency virus type 1 integrase (Human immunodeficiency virus 1), sequence (Q7ZJM1 as listed by the source): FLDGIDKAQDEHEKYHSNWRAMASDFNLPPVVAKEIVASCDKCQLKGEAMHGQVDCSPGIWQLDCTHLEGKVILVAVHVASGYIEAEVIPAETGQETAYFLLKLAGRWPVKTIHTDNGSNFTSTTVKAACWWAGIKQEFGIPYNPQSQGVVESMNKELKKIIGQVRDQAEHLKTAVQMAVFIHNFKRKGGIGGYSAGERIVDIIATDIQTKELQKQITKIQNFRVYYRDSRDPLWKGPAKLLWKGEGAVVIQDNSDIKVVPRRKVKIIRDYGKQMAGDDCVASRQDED

One assay deals with Human immunodeficiency virus type 1 integrase (Human immunodeficiency virus 1) (UniProt Q7ZJM1). In words: Percentage inhibition was obtained by performing in vitro assay on purified recombinant integrase by 3''-processing method at 100 micro g/mL (experiment 1). The essentials:
(§1)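 Single concentration of 100 µg/mL tested. Recombinant HIV-1 integrase (200 nM final) preincubated with compound for 30 min at 30 °C in Mn2+/DMSO buffer, then reacted for 60 min with 20 nM 5′-32P-labeled 21-mer LTR duplex. Gel and phosphorimager quantitation of 19-mer 3′-processing and strand transfer products. %I = 100×[1−(D−C)/(N−C)], relative to DNA-alone and DNA+integrase controls.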
Regarding `Cc1cc(CC(=O)NCCO)n(CCO)c(=O)c1`, the inhibition was 45.3%.
Same read-out and setting: in the case of `O=C(NCCO)c1cc(Cl)ccc1O` it was 0.4%.
On the same count and under the same terms, in the case of `O=C(O)CNC(=O)c1ccccc1O` it was 28.9%.
Still for that read-out and setting: in the case of `O=C(N/N=C/c1ccccc1O)C(O)(c1ccccc1)c1ccccc1` it was 34.7%.
For `CCCCCCCCCCCCCCCCCCCN1CN(CO)CN(CO)C1=O`, the inhibition amounted to 20.8%.
On the same count and under the same terms, in the case of `O=C(OCCO)c1ccccc1O` it was 10.9%; in that of `O=C(CC(O)c1cccnc1)CC(O)c1cccnc1` (configuration not stated), 22.5%; in that of `CCN(CC)CCCC(C)Nc1ccnc2ccc(Cl)nc12` (configuration not stated), 43.7%.
On the same count and under the same terms, as for `O=c1ccc2cc(O[C@@H]3O[C@H](CO)[C@@H](O)[C@H](O)[C@H]3O)c(O)cc2o1`, the figure is 40.8%; as for `O=C(NN(CCO)CCO)c1ccccc1`, 25%; as for `O=C(N/N=C/c1ccccc1O)C(O)c1ccccc1` (configuration not stated), 37%.
On the same count and under the same terms, as for `O=C(NCO)c1ccccc1O`, the figure is 25.8%.
In the case of `CCN(CC)CCCC(C)Nc1cc(F)cc2cccnc12` (configuration not stated), the inhibition came to 36.5%.

The target is the same in a further assay. The assay can be described thus: Percentage inhibition was obtained by performing in vitro assay on purified recombinant integrase by 3''-processing method at 100 micro g/mL (experiment 2). The essentials:
as §1
Take `Cc1cc(CC(=O)NCCO)n(CCO)c(=O)c1`: the inhibition worked out at 30.3%.
The same measure, in the same setting: as for `O=C(NCCO)c1cc(Cl)ccc1O`, the figure is 2.2%; as for `O=C(O)CNC(=O)c1ccccc1O`, 33.3%.
On the same count and under the same terms, as for `O=C(N/N=C/c1ccccc1O)C(O)(c1ccccc1)c1ccccc1`, the figure is 56.7%; as for `CCCCCCCCCCCCCCCCCCCN1CN(CO)CN(CO)C1=O`, 43.2%; as for `O=C(OCCO)c1ccccc1O`, 2.6%.
With `O=C(CC(O)c1cccnc1)CC(O)c1cccnc1` (configuration not stated), the inhibition is 19.1%.
On to `CCN(CC)CCCC(C)Nc1ccnc2ccc(Cl)nc12` (configuration not stated), for which the inhibition is 30.6%.
For `O=c1ccc2cc(O[C@@H]3O[C@H](CO)[C@@H](O)[C@H](O)[C@H]3O)c(O)cc2o1`, the inhibition was 29.6%.
On the same count and under the same terms, in the case of `O=C(NN(CCO)CCO)c1ccccc1` it was 43.9%; in that of `O=C(N/N=C/c1ccccc1O)C(O)c1ccccc1` (configuration not stated), 45.8%; in that of `O=C(NCO)c1ccccc1O`, 10.2%.
Still for that read-out and setting: as for `CCN(CC)CCCC(C)Nc1cc(F)cc2cccnc12` (configuration not stated), the figure is 41.2%.

Another assay shares this target. In words: Percentage inhibition was obtained by performing in vitro assay on purified recombinant integrase by strand transfer method at 100 micro g/mL (experiment 1). A digest of the protocol:
as §1
In the case of `Cc1cc(CC(=O)NCCO)n(CCO)c(=O)c1`, the inhibition stood at 90.6%.
Turning to `O=C(NCCO)c1cc(Cl)ccc1O`, the inhibition came out at 0%.
As to `O=C(O)CNC(=O)c1ccccc1O`, the inhibition stood at 25%.
Same read-out and setting: in the case of `O=C(N/N=C/c1ccccc1O)C(O)(c1ccccc1)c1ccccc1` it was 70.5%; in that of `CCCCCCCCCCCCCCCCCCCN1CN(CO)CN(CO)C1=O`, 54.4%.
Still for that read-out and setting: in the case of `O=C(OCCO)c1ccccc1O` it was 17.1%; in that of `O=C(CC(O)c1cccnc1)CC(O)c1cccnc1` (configuration not stated), 48.1%; in that of `CCN(CC)CCCC(C)Nc1ccnc2ccc(Cl)nc12` (configuration not stated), 87.4%.
The same measure, in the same setting: as for `O=c1ccc2cc(O[C@@H]3O[C@H](CO)[C@@H](O)[C@H](O)[C@H]3O)c(O)cc2o1`, the figure is 67.7%.
Take `O=C(NN(CCO)CCO)c1ccccc1`: the inhibition was 52.4%.
Still for that read-out and setting: as for `O=C(N/N=C/c1ccccc1O)C(O)c1ccccc1` (configuration not stated), the figure is 77.9%; as for `O=C(NCO)c1ccccc1O`, 61.5%; as for `CCN(CC)CCCC(C)Nc1cc(F)cc2cccnc12` (configuration not stated), 27.6%.

A further assay has the same target. In words: Percentage inhibition was obtained by performing in vitro assay on purified recombinant integrase by strand transfer method at 100 micro g/mL (experiment 2). The essentials: as §1
`Cc1cc(CC(=O)NCCO)n(CCO)c(=O)c1`: the inhibition was 47.9%.
With `O=C(NCCO)c1cc(Cl)ccc1O`, the inhibition was 13.4%.
Same read-out and setting: in the case of `O=C(O)CNC(=O)c1ccccc1O` it was 33.3%.
The same measure, in the same setting: in the case of `O=C(N/N=C/c1ccccc1O)C(O)(c1ccccc1)c1ccccc1` it was 74.1%; in that of `CCCCCCCCCCCCCCCCCCCN1CN(CO)CN(CO)C1=O`, 69.7%.
For the molecule `O=C(OCCO)c1ccccc1O`, the inhibition was found to be 18.9%.
On the same count and under the same terms, as for `O=C(CC(O)c1cccnc1)CC(O)c1cccnc1` (configuration not stated), the figure is 43.2%.
The same measure, in the same setting: in the case of `CCN(CC)CCCC(C)Nc1ccnc2ccc(Cl)nc12` (configuration not stated) it was 56.6%; in that of `O=c1ccc2cc(O[C@@H]3O[C@H](CO)[C@@H](O)[C@H](O)[C@H]3O)c(O)cc2o1`, 34.2%.
Turning to `O=C(NN(CCO)CCO)c1ccccc1`, the inhibition worked out at 69.9%.
Same read-out and setting: in the case of `O=C(N/N=C/c1ccccc1O)C(O)c1ccccc1` (configuration not stated) it was 70.2%; in that of `O=C(NCO)c1ccccc1O`, 55.2%; in that of `CCN(CC)CCCC(C)Nc1cc(F)cc2cccnc12` (configuration not stated), 48.9%.
